From PubChem BioAssay come the findings set out here.

The structures appear in SMILES notation. The source made the active and inactive calls.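 The calls were made as follows, unless noted: active = viability at or under a set limit in both replicates, limit being median viability minus 3 SD (cut at about 48% in these data, passing the limit was not always enough); inconclusive = at or under the limit in just one replicate; inactive = at or above the limit in both replicates.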

A short description of assay [1]: Her2 expression decrease, cell viability multiplex – SKBR3 breast tumor cells, AlphaScreen, ATP viability, primary screen (AID 461;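 active = Her2 level under about 52% in both replicate screens, with viability over 70% of control, limit read from the data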;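 as to Her2 level: lower value means less Her2 protein in the cells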;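 as to viability: percent of carrier control wells set as 100% viability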). As to conditions: SKBR3 Her2 protein level, 18-24 h, measured here: SKBR3 viability, ATP luminescence, at 10 µM.
The target in assay [2] is Receptor tyrosine-protein kinase erbB-2 (Homo sapiens) (UniProt P04626). The assay is described as above. Conditions: 18-24 h, at 10 µM, stronger effect = lower value.
Sequence of Receptor tyrosine-protein kinase erbB-2 (Homo sapiens) (P04626 whole entry, looked up): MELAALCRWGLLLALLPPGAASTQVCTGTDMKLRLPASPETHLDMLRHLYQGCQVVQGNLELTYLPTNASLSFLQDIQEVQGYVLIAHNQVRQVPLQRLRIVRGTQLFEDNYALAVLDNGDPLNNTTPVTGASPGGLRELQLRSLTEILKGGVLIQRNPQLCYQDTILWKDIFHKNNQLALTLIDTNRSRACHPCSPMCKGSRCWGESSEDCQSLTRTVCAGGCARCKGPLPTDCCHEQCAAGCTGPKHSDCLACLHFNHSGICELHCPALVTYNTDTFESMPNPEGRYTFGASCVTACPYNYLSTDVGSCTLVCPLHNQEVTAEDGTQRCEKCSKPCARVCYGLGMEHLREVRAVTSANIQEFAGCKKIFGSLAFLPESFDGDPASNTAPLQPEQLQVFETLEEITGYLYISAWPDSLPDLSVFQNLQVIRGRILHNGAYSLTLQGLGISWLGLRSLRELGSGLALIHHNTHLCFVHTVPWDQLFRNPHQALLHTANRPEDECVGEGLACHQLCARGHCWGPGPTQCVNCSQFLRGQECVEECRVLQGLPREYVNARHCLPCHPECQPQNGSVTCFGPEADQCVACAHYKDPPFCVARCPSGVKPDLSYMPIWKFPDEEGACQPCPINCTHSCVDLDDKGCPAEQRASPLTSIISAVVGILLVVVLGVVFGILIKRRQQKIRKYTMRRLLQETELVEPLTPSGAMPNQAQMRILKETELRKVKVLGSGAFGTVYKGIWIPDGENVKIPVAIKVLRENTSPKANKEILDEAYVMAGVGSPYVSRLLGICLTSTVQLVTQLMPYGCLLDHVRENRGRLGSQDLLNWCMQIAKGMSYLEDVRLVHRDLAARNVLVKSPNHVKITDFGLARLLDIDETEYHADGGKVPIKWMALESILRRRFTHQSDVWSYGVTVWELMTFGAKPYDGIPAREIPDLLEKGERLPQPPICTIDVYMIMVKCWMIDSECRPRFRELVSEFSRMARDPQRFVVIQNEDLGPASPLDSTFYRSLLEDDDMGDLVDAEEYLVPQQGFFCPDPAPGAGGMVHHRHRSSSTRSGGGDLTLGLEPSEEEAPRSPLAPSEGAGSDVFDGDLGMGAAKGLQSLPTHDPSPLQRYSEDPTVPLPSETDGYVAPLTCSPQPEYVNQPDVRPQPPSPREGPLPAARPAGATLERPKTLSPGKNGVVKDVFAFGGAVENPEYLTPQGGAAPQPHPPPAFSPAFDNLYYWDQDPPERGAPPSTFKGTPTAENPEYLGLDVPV
Assay [3] is described as follows: reduced viability of SK-BR-3 breast cancer cells – cell-based, 24 h, human, pilot screen (AID 572;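 active = viability at or below 10% of carrier control in both of two separate runs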;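 also: compound exposure lasted between 18 and 24 h rather than exactly 24 h; 100% = carrier-treated control wells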). Conditions: SK-BR-3 viability, CellTiter-Glo luminescence, at 10 µM, stronger effect = lower value.
Assay [4] can be described thus: HUVEC growth inhibition – cell-based, human, primary screen (AID 575;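 active = viability at or below 30% in both replicate assays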;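 also: 100% = median of untreated cell wells with 0.1% DMSO on each plate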). Conditions: HUVEC proliferation, CellTiter-Glo luminescence, 72 h; at 10 µM; stronger effect = lower value. An outline of the steps:
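Assay system: primary human umbilical vein endothelial cells / Buffer or medium: endothelial basal medium with 2% FBS plus growth supplements / Compound dosing: one dose, 10 µM final, 0.1% DMSO / Timing: 72 h treatment at 37 °C / Signal: CTG luminescence / Benchmarks: 32 DMSO-only cell-control wells (high), 32 MePR drug-control wells (low) per plate / Plate: collagen-coated 384-well format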

A short description of assay [5]: H69AR cell proliferation blockers – human, duplicate replicates, primary screen (AID 580).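 Also: 100% = mean luminescence of untreated wells and 0% = no signal.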 As to conditions: H69AR lung tumor cells viability, ATP luminescence, 72 h; at 10 µM; stronger effect = lower value.
Assay [6] is described as follows: MRP1 drug-resistance reversers in H69AR cells – cell-based, doxorubicin co-treatment, pilot screen (AID 601;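 active = viability loss from added drug above about 55%, and viability with drug at most 40%, in both replicates, limit read from the data, passing the limit was not always enough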). As to conditions: CellTiter-Glo, 72 h, at 10 µM; for differential viability (reversal): stronger effect = higher value.
A short description of assay [7]: yeast transport mutant growth inhibition pilot in 384-well plates, post-Golgi transport modulator project (AID 636; in the data active = inhibition above about 31%). Conditions: absorbance 615 nm, about 18 h, stronger effect = higher value.
Assay [8] in a line: growth suppression of yeast trafficking mutant, preliminary HTS, modulators of trafficking downstream of Golgi apparatus project, 1536-format plate, OD 615 nm (AID 637; in the data active = inhibition above about 30%). As to conditions: yeast transport mutant growth, absorbance 615 nm, 18 h; stronger effect = higher value.
Where [9] appears, read: H69AR cells + 2 uM doxorubicin, measured here: viability with 2 uM doxorubicin, stronger effect = lower value.
[10] abbreviates: H69AR cells, compound alone cytotoxicity.

As to `Cc1ccc(NC(=O)CN2CC(C)SC2=NC2CCCCC2)cc1` (stereo not given), the viability in assay [1] was 84.5%; in assay [3], 84.5% (inactive); in assay [4] it was 96% (inactive); in assay [5], 83.9% (inactive); in assay [6] (setting [9]), 83%; in assay [6] (setting [10]) it was 83.9%. For the same compound, the Her2 level in assay [2] is 113% (inactive). In addition, in assay [6] (H69AR cells + 2 uM doxorubicin), the differential viability (reversal) is 0.935% (inactive). The inhibition in assay [7] is -6.8% (inactive); in assay [8] it was 1.94% (inactive).
Regarding `COc1ccc(OC)c(S(=O)(=O)Nc2ccccc2C(=O)O)c1`, the viability in assay [1] is 109%; in assay [3] it was 109% (inactive); in assay [4], 98.3% (inactive); in assay [5], 99% (inactive); in assay [6] (setting [9]), 87.2%; in assay [6] (setting [10]), 99%. In assay [2], the Her2 level was 100% (inactive). Besides, the differential viability (reversal) in assay [6] (H69AR cells + 2 uM doxorubicin) was 11.8% (inactive). Also, the results for the inhibition in assay [7] and in assay [8] were -4.4% (inactive) and 0.16% (inactive), respectively.
As for `O=C1NC(Cc2c[nH]c3ccccc23)C(=O)N1CCOc1ccccc1` (stereo not given), the viability in assay [1] was 79.5%; in assay [3], 79.5% (inactive); in assay [4], 73.2% (inactive); in assay [5], 94.4% (inactive); in assay [6] (setting [9]), 94.2%; in assay [6] (setting [10]) it was 94.4%. For the same compound, the Her2 level in assay [2] is 89% (inactive). For the same compound, the differential viability (reversal) in assay [6] (H69AR cells + 2 uM doxorubicin) was 0.2% (inactive). In addition, the inhibition in assay [7] is -2.76% (inactive); in assay [8], -1.83% (inactive).
As for `Cc1nc(-c2cnn(-c3ccccc3)c2)c2cc(C)oc2n1`, the viability is 74.5% in assay [1]; 74.5% (inactive) in assay [3]; 67.2% (inactive) in assay [4]; 90.7% (inactive) in assay [5]; 87.4% in assay [6] (setting [9]); 90.7% in assay [6] (setting [10]). Further, the Her2 level in assay [2] is 76% (inactive). For the same compound, in assay [6] (H69AR cells + 2 uM doxorubicin), the differential viability (reversal) was 3.27% (inactive). The inhibition in assay [7] was -2.11% (inactive); in assay [8], 3.28% (inactive).
As to `CCOC(=O)c1sc2ncn(/N=C/N(C)C)c(=O)c2c1C`, the viability in assay [1] was 98%; in assay [3] it was 98% (inactive); in assay [4], 114% (inactive); in assay [5] it was 100% (inactive); in assay [6] (setting [9]), 94.1%; in assay [6] (setting [10]), 100%. Moreover, in assay [2], the Her2 level was 97.5% (inactive). The differential viability (reversal) in assay [6] (H69AR cells + 2 uM doxorubicin) is 5.85% (inactive). Moreover, the figures for the inhibition in assay [7] and in assay [8] were -6.13% (inactive) and 4.68% (inactive), respectively.
Turning to `COc1ccc(NC(=O)CN2CCN(CC(=O)Nc3cc(OC)cc(OC)c3)CC2)cc1`, the viability is 79% in assay [1]; 79% (inactive) in assay [3]; 97.8% (inactive) in assay [4]; 83.1% (inactive) in assay [5]; 88.4% in assay [6] (setting [9]); 83.1% in assay [6] (setting [10]). In addition, the Her2 level in assay [2] was 96.5% (inactive). In addition, in assay [6] (H69AR cells + 2 uM doxorubicin), the differential viability (reversal) was -5.3% (inactive). Further, the inhibition in assay [7] was -3.77% (inactive); in assay [8], 0.66% (inactive).
Regarding `O=C(NCc1ccccn1)c1cccs1`, the viability in assay [1] is 97%; in assay [3], 97% (inactive); in assay [4] it was 92.4% (inactive); in assay [5], 105% (inactive); in assay [6] (setting [9]), 92.8%; in assay [6] (setting [10]) it was 105%. Further, in assay [2], the Her2 level was 80.5% (inactive). In assay [6] (H69AR cells + 2 uM doxorubicin), the differential viability (reversal) was 11.9% (inactive). Moreover, the figures for the inhibition in assay [7] and in assay [8] were -7.43% (inactive) and 4.1% (inactive), respectively.
With `COCCn1nnnc1C(c1ccc(OC)cc1)N1CCN(c2ccccc2F)CC1` (stereo not given), the viability is 100% in assay [1]; 100% (inactive) in assay [3]; 107% (inactive) in assay [4]; 89.7% (inactive) in assay [5]; 79.8% in assay [6] (setting [9]); 89.7% in assay [6] (setting [10]). Moreover, in assay [2], the Her2 level is 101% (inactive). In addition, the differential viability (reversal) in assay [6] (H69AR cells + 2 uM doxorubicin) was 9.91% (inactive). The inhibition is -2.6% (inactive) in assay [7] and -2.06% (inactive) in assay [8].
For `O=C(NCc1ccc2c(c1)OCO2)c1cc2n(n1)C(C(F)(F)F)CC(c1ccc3c(c1)OCO3)N2` (stereo not given), the viability in assay [1] is 98%; in assay [3] it was 98% (inactive); in assay [4], 73.8% (inactive); in assay [5] it was 84.2% (inactive); in assay [6] (setting [9]), 74.7%; in assay [6] (setting [10]), 84.2%. Further, the Her2 level in assay [2] was 82% (inactive). Also, the differential viability (reversal) in assay [6] (H69AR cells + 2 uM doxorubicin) is 9.51% (inactive). Besides, the inhibition in assay [7] was -2.89% (inactive); in assay [8], 5% (inactive).
Take `CC(=O)N(CCN(C(C)=O)c1ccccc1)c1ccccc1`: the viability is 105% in assay [1]; 105% (inactive) in assay [3]; 88.8% (inactive) in assay [4]; 91.7% (inactive) in assay [5]; 80% in assay [6] (setting [9]); 91.7% in assay [6] (setting [10]). In assay [2], the Her2 level is 93% (inactive). The differential viability (reversal) in assay [6] (H69AR cells + 2 uM doxorubicin) was 11.7% (inactive). Further, the inhibition in assay [7] is -1.95% (inactive); in assay [8], -1.64% (inactive).
As for `CCCN(C(=O)CSc1nnc(-c2ccoc2C)n1N)C1CCS(=O)(=O)C1` (stereo not given), the viability is 86.5% in assay [1]; 86.5% (inactive) in assay [3]; 79.7% (inactive) in assay [4]; 94.8% (inactive) in assay [5]; 86.9% in assay [6] (setting [9]); 94.8% in assay [6] (setting [10]). Further, the Her2 level in assay [2] was 88.5% (inactive). The differential viability (reversal) in assay [6] (H69AR cells + 2 uM doxorubicin) is 7.94% (inactive). Moreover, the inhibition in assay [7] was -2.6% (inactive); in assay [8], 2.13% (inactive).
Turning to `CC1CCC(C(=O)NC(C(=O)NCCN2CCC(C)CC2)C(C)C)CC1` (stereo not given), the viability is 126% in assay [1]; 126% (inactive) in assay [3]; 87.6% (inactive) in assay [4]; 81.3% (inactive) in assay [5]; 87.9% in assay [6] (setting [9]); 81.3% in assay [6] (setting [10]). Moreover, the Her2 level in assay [2] is 107% (inactive). Further, the differential viability (reversal) in assay [6] (H69AR cells + 2 uM doxorubicin) is -6.62% (inactive). Further, the inhibition was -1.04% (inactive) in assay [7] and 13.9% (inactive) in assay [8].
In the case of `Cc1cc(N2CCN(c3ccccn3)CC2)n2nc(C)nc2n1`, the viability in assay [1] was 102%; in assay [3] it was 102% (inactive); in assay [4] it was 90.2% (inactive); in assay [5], 87.4% (inactive); in assay [6] (setting [9]), 94.7%; in assay [6] (setting [10]), 87.4%. In addition, the Her2 level in assay [2] is 114% (inactive). The differential viability (reversal) in assay [6] (H69AR cells + 2 uM doxorubicin) is -7.31% (inactive). The inhibition in assay [7] was -4.23% (inactive); in assay [8], -7% (inactive).
On to `COc1ccc(S(=O)(=O)N2CCCC(C(=O)N3CCCCCC3)C2)cc1` (stereo not given), for which the viability in assay [1] is 102%; in assay [3], 102% (inactive); in assay [4], 100% (inactive); in assay [5] it was 88.2% (inactive); in assay [6] (setting [9]) it was 91.9%; in assay [6] (setting [10]) it was 88.2%. Besides, the Her2 level in assay [2] was 80% (inactive). In addition, in assay [6] (H69AR cells + 2 uM doxorubicin), the differential viability (reversal) is -3.65% (inactive). Moreover, the inhibition is -5% (inactive) in assay [7] and 2% (inactive) in assay [8].
